Structures are written as SMILES. Calls of active or inactive are those of the source. No cut-off for these calls is given here.

10 compounds from ChEMBL document CHEMBL3102741, “A novel 2,3-diphenyl-4H-pyrido[1,2-a]pyrimidin-4-one derivative inhibits endothelial cell dysfunction and smooth muscle cell proliferation/activation” (Eur J Med Chem, 2014) can be followed below.

Data set [1] concerns HUVEC. Description: Antiinflammatory activity in HUVEC assessed as inhibition of TNF-alpha-induced VCAM1 expression incubated for 1 hr prior to TNF-alpha challenge measured after overnight incubation by enzyme immunoassay method. Type of data set: functional, Homo sapiens. Summed up:
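Confluent HUVECs in 96-well plates were pre-treated 1 h with compound (25 µM), then stimulated with TNF-α 10 ng/mL overnight. Cell-surface VCAM-1 was measured by cell-surface enzyme immunoassay. Three independent experiments, each with n = 8 replicates.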

Data set [2] relates to HUVEC. Briefly: Cytotoxicity against HUVEC assessed as cell viability up to 50 uM after 24 to 72 hrs by WST-1 assay. As to conditions: human. Type of data set: cell-based. The method in brief:
(§1)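 HUVECs were exposed to compound (10, 25, 50 µM; 0.1% DMSO vehicle) for 24 h or 72 h. WST-1 premix was added for a further 2 h, and formazan absorbance was read at 450 nm as a measure of mitochondrial dehydrogenase activity. Three independent experiments, each with n = 6 replicates.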
(In general: Tetrazolium assays rely on reduction of a dye to a coloured formazan, in cell work by metabolically active cells.)

Data set [3] relates to HUVEC. Briefly: Cytotoxicity against HUVEC assessed as cell viability at 10 to 50 uM after 24 to 72 hrs by WST-1 assay relative to untreated control. As to conditions: human. The data set is classed as cell-based. The method in brief: as §1
For data set [4], the system named is HUVEC. Description: Cytotoxicity against HUVEC assessed as cell detachment at 10 to 50 uM after 72 hrs by phase-contrast microscopy. The data set is classed as cell-based. The settings on record: human. The method in brief:
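After 72 h of treatment with compound at concentrations up to 50 µM, HUVEC morphology was examined by phase-contrast microscopy.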

The test system of data set [5] is HUVEC. Description: Cytotoxicity against HUVEC assessed as cell viability at 10 uM after 24 to 72 hrs by WST-1 assay relative to untreated control. The settings on record: human. Type of data set: cell-based. Summed up: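 HUVECs (used up to fifth passage from primary culture) in 96-well plates exposed to compound for 24 h or 72 h, DMSO final ≤0.1% as vehicle; WST-1 premix added for further 2 h, absorbance at 450 nm; viability relative to untreated cells. Morphology also checked by phase-contrast microscopy. Mean of three independent experiments, each n = 6 replicates.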

Data set [6] concerns the target Matrix metalloproteinase-9 (Homo sapiens) (UniProt P14780). Description: Inhibition of PMA-induced MMP9 activity in HAoSMC at 25 uM after 24 hrs by gelatin zymography relative to control. The method in brief: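 HAoSMCs were treated with PMA 10 nM in serum-free medium, with or without compound (10, 25 µM), for 24 h. Conditioned medium ([…]) was run on 11% SDS-PAGE containing 0.1% gelatin at 125 V and 4 °C. Gels were washed in Triton X-100, incubated 24 h at 37 °C in Tris pH 7.5/CaCl2 buffer, and Coomassie-stained. Lysis bands were quantified by densitometry.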

Data set [7] is filed under the species Homo sapiens. Briefly: Antiinflammatory activity in HAoSMC assessed as inhibition of PMA-induced MMP-9 mRNA expression at 10 to 25 uM incubated for 1 hr prior to PMA challenge measured after overnight incubation by RT-PCR analysis. The data set is classed as functional. The method in brief:
(§2)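 Confluent cells (HAoSMCs at passages 20–30, HUVECs up to fifth passage) were pre-treated 1 h with compound (1, 10, 25 µM) or 0.1% DMSO, then stimulated with PMA 10 nM, PDGF-BB 20 ng/mL or TNF-α 10 ng/mL overnight. Total RNA was extracted and RT-PCR run with GAPDH co-amplified. Bands were quantified by densitometry and normalized to GAPDH. Three determinations.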

Data set [8] concerns HUVEC. Description: Antiinflammatory activity in HUVEC assessed as reduction in TNF-alpha-induced VCAM1 mRNA expression at 10 to 25 uM incubated for 1 hr prior to TNF-alpha challenge measured after 4 hrs by RT-PCR analysis relative to control. The settings on record: Homo sapiens. The data set is classed as functional, cell-based. Summed up: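 HUVECs were pre-treated 1 h with compound, then exposed to TNF-α 10 ng/mL for 4 h. Total RNA was extracted and VCAM-1 with GAPDH amplified by RT-PCR (VCAM-1 30 cycles, 55 °C annealing). Bands were quantified by densitometry and normalized to GAPDH. Mean ± SEM of three determinations.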

For data set [9], the system named is HUVEC. Briefly: Effect on PMA-induced COX-2 protein expression in HUVEC at 1 to 25 uM incubated for 1 hr prior to PMA challenge measured after overnight incubation by EIA assay relative to control. Type of data set: ADME, cell-based. As to conditions: human. The method in brief: (§3)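 Cells were pre-treated 1 h with compound, then stimulated overnight with PMA 10 nM, TNF-α 10 ng/mL (HUVECs) or PDGF-BB 20 ng/mL (HAoSMCs). Monolayers were fixed and permeabilized in cold acetone on ice for 2 min. They were probed with goat anti-COX-2 and then HRP anti-goat IgG, developed with TMB for 30 min, stopped with 0.18 M H2SO4, and read at 450 nm. Three experiments, n = 6 each.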

The species entered for data set [10] is Homo sapiens. Briefly: Inhibition of PMA-induced COX-2 mRNA expression in HAoSMC at 1 to 25 uM incubated for 1 hr prior to PMA challenge measured after overnight incubation by RT-PCR analysis relative to control. Type of data set: functional. The method in brief: as §2
For data set [11], the species on record is Homo sapiens. Description: Inhibition of PMA-induced COX-2 protein expression in HAoSMC at 1 to 25 uM incubated for 1 hr prior to PMA challenge measured after overnight incubation by EIA assay relative to control. Type of data set: functional. Summed up: as §3
For data set [12], the target named is T1, Prostaglandin G/H synthase 2 (Homo sapiens) (UniProt P35354).
T1 sequence (whole entry): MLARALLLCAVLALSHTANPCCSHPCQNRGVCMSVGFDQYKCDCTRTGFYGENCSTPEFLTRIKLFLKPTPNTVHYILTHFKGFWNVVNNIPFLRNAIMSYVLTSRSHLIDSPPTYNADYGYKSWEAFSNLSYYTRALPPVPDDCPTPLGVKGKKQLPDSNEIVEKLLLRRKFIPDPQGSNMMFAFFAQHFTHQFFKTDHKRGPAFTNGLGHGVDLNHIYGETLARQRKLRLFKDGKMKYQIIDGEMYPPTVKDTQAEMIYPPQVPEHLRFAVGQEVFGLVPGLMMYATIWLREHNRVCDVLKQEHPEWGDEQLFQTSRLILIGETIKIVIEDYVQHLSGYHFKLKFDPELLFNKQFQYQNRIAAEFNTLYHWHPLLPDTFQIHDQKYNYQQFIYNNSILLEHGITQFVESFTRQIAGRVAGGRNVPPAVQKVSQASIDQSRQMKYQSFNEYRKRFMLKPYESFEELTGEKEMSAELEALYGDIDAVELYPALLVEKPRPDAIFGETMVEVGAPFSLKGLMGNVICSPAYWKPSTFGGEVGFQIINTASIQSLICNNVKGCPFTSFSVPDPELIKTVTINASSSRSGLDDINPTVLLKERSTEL
Briefly: Inhibition of COX2 in HAoSMC assessed as PMA-induced PGE2 production at 1 to 25 uM incubated for 1 hr prior to PMA challenge measured after overnight incubation by competitive enzyme immunoassay. The method in brief: (§4)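 Cells were pre-treated 1 h with compound (1–25 µM), then stimulated overnight with PMA 10 nM (HAoSMCs) or TNF-α 10 ng/mL (HUVECs). Conditioned medium was centrifuged, and PGE2 and PGI2 (as 6-keto-PGF1α) were measured by competitive EIA in pg/mL. Three independent experiments in duplicate.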

The target in data set [13] is T1, Prostaglandin G/H synthase 2 (Homo sapiens). Description: Inhibition of COX2 in HUVEC assessed as TNF-alpha-induced PGI2 production at 1 to 25 uM incubated for 1 hr prior to TNF-alpha challenge measured after overnight incubation by competitive enzyme immunoassay. Summed up: as §4
For data set [14], the system named is HUVEC. Description: Effect on TNF-alpha-induced COX-2 mRNA expression in HUVEC at 1 to 25 uM incubated for 1 hr prior to TNF-alpha challenge measured after overnight incubation by RT-PCR analysis relative to control. Type of data set: ADME, cell-based. As to conditions: human. Summed up: as §2
The test system of data set [15] is HUVEC. Description: Effect on PMA-induced COX-2 mRNA expression in HUVEC at 1 to 25 uM incubated for 1 hr prior to PMA challenge measured after overnight incubation by RT-PCR analysis relative to control. Type of data set: ADME, cell-based. As to conditions: human. The method in brief:
as §2

Data set [16] deals with HUVEC. Briefly: Cytotoxicity against HUVEC at 1 to 25 uM after 48 hrs by BrdU incorporation assay relative to untreated control. As to conditions: human.
Data set [17] deals with HUVEC. Briefly: Effect on TNF-alpha-induced COX-2 protein expression in HUVEC at 1 to 25 uM incubated for 1 hr prior to TNF-alpha challenge measured after overnight incubation by EIA assay relative to control. The data set is classed as ADME, cell-based. As to conditions: human. The method in brief: as §3
Data set [18] has as its target T1, Prostaglandin G/H synthase 2 (Homo sapiens). Briefly: Inhibition of COX2 in HUVEC assessed as TNF-alpha-induced PGE2 production at 1 to 25 uM incubated for 1 hr prior to TNF-alpha challenge measured after overnight incubation by competitive enzyme immunoassay. The method in brief:
as §4

For data set [19], the species on record is Homo sapiens. Briefly: Cytotoxicity against HAoSMC assessed as inhibition of PDGF-BB-induced cell growth incubated for 1 hr prior to PDGF-BB challenge measured after 48 hrs by BrdU incorporation assay. The data set is classed as functional. Summed up:
(§5)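 Cells at about 70% confluence were serum-starved overnight, pre-treated 1 h with compound (1–25 µM), then grown with or without PDGF-BB (HAoSMCs) or ECGF (HUVECs), each at 20 ng/mL, for 48 h. Cells were BrdU-labelled, fixed and immunostained, and absorbance was read at 450 nm. Three experiments, n = 8 each.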
In general terms: Incorporation of labelled thymidine or its analogues reports DNA synthesis.

For data set [20], the species on record is Homo sapiens. Briefly: Inhibition of PDGF-BB-induced COX-2 mRNA expression in HAoSMC at 1 to 25 uM incubated for 1 hr prior to PDGF-BB challenge measured after overnight incubation by RT-PCR analysis relative to control. The data set is classed as functional. The method in brief:
as §2

The species entered for data set [21] is Homo sapiens. Description: Inhibition of PDGF-BB-induced COX-2 protein expression in HAoSMC incubated for 1 hr prior to PDGF-BB challenge measured after overnight incubation by EIA assay relative to control. The data set is classed as functional. The method in brief:
as §3

The subject of data set [22] is HUVEC. Description: Cytotoxicity against HUVEC assessed as inhibition of ECGF-induced cell growth at 1 to 25 uM incubated for 1 hr prior to ECGF challenge measured after 48 hrs by BrdU incorporation assay relative to control. The settings on record: human. The data set is classed as cell-based. Summed up: as §5

Chain of Matrix metalloproteinase-9 (Homo sapiens) (P14780 whole entry): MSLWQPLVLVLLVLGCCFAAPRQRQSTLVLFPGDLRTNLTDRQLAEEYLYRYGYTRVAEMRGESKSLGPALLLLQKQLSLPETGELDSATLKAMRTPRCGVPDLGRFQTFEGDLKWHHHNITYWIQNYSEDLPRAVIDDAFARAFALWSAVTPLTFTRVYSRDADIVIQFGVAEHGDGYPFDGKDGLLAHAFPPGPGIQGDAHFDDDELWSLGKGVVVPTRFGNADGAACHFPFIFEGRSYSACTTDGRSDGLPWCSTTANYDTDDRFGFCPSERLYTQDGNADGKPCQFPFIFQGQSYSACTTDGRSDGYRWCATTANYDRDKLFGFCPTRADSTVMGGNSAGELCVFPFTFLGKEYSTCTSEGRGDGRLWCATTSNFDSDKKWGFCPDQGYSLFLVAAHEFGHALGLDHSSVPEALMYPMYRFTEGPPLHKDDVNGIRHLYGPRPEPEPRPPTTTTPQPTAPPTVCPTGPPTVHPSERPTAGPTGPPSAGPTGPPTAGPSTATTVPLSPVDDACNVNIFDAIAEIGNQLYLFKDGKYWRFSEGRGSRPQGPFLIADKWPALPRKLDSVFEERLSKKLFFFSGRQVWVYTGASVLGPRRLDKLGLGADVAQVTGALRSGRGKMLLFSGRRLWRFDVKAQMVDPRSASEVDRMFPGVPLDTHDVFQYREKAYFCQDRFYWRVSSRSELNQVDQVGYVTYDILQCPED

In the case of `COc1ccc(-c2c(-c3ccccc3)nc3ccccn3c2=O)cc1`, the “inhibition (INH)” value in data set [1] is on record as 12%. The Activity entry in [2] was “Non-toxic”.

With `O=c1cc(-c2ccc(O)cc2)oc2cc(O)cc(O)c12` [APIGENIN], the Activity entry in [3], in data set [4] and in [5] was “Toxic” each time.

`O=c1c(-c2ccccc2)c(-c2ccccc2)nc2ccccn12`: the “inhibition (INH)” value in [1] was 8.5%. Also, the Activity entry in data set [2] is “Non-toxic”.

Regarding `COc1ccc(-c2nc3ccccn3c(=O)c2-c2ccc(OC)c(OC)c2)cc1`, in data set [1], the “inhibition (INH)” value was 15%. Also, in [2], the Activity result was “Non-toxic”.

`COc1ccc(-c2c(-c3ccccc3)nc3ccccn3c2=O)cc1OC`: the “inhibition (INH)” value in data set [1] is listed as 12%. Moreover, in data set [2], the Activity result is listed as “Non-toxic”.

As to `COc1ccc(-c2nc3ccccn3c(=O)c2-c2ccc(OC)cc2)cc1`, in [1], the “inhibition (INH)” value stood at 9.6%. For the same compound, the Activity result in data set [2] is on record as “Non-toxic”.

For `COc1ccc(-c2nc3ccccn3c(=O)c2-c2ccccc2)cc1`, in [1], the “inhibition (INH)” value came out at 8.9%. For the same compound, the Activity entry in [2] is “Non-toxic”.

`O=c1c(O)c(-c2ccc(O)c(O)c2)oc2cc(O)cc(O)c12` [QUERCETIN]: the Activity result in [3], in data set [4] and in [5] was “Toxic” throughout.

`COc1ccc(-c2c(-c3ccc(OC)c(OC)c3)nc3ccccn3c2=O)cc1`: the “inhibition (INH)” value in data set [1] was 10.3%. In addition, the Activity entry in data set [2] is “Non-toxic”.

Turning to `COc1ccc(-c2nc3ccccn3c(=O)c2-c2ccccc2)cc1OC`, the inhibition entry in data set [6], in [7], in data set [8], in [10], in data set [11] and in data set [12] was “Active” each time. Besides, in [20], the inhibition entry was “Active”. Also, the Activity entry in data set [3], in data set [9], in data set [4], in data set [14], in [2] and in data set [15] was “Non-toxic” in each case. Moreover, the Activity entry in data set [16], in data set [17] and in [22] was “Non-toxic” throughout. In addition, the inhibition entry in data set [13] and in data set [18] was “inactive” throughout. Also, the “inhibition (INH)” value in [1] is recorded as 37%. Besides, the inhibition entry in data set [1] (Homo sapiens), in data set [19] and in data set [21] was “Dose-dependent effect” each time.
